Source: ChEMBL document CHEMBL4406874, “One-pot synthesis of novel tert-butyl-4-substituted phenyl-1H-1,2,3-triazolo piperazine/piperidine carboxylates, potential GPR119 agonists” (Bioorg Med Chem Lett, 2019)

These compounds were tested against T1, Glucose-dependent insulinotropic receptor (Homo sapiens, UniProt Q8TDV5) (assay: Agonist activity at recombinant human GPR119 expressed in HEK293 cells after 24 hrs by steady-glo luciferase assay).
T1 sequence (Q8TDV5 whole entry): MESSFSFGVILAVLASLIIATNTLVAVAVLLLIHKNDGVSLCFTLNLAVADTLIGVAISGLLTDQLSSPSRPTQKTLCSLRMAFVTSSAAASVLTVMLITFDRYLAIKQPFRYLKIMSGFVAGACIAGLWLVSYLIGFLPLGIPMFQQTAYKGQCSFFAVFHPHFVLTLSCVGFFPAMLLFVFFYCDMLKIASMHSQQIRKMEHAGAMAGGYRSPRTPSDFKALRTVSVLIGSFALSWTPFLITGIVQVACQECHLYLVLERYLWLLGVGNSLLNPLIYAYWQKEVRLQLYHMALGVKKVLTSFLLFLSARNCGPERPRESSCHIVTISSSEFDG
Assay type: cell-based
Outline: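 HEK-293 cells stably carrying GPR119 plus a CRE-luciferase reporter, seeded at 10,000 cells/well and cultured 24 h before compound addition at 0.1 nM to 1mM. DMSO served as negative control and AR231453 as reference agonist. Luciferase signal was read after a further 24 h as a surrogate for cAMP elevation.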

Which EC50 does the source give for `CC(C)(C)OC(=O)N1CCN(C(=O)c2cn(-c3ccc(C#N)cc3F)nn2)CC1` here?
Its EC50 is 4.21 nM.

With `CC(C)(C)OC(=O)N1CCN(C(=O)c2cn(-c3ccc(S(C)(=O)=O)cc3)nn2)CC1` as the compound, how does the EC50 read?
The EC50 was 3.12 nM.

For `CC(C)(C)OC(=O)N1CCN(C(=O)c2cn(-c3ccc(C(F)(F)F)cc3Cl)nn2)CC1`, which EC50 is on record?
Its EC50 is 8.78 nM.

`CC(C)(C)OC(=O)N1CCC(OC(=O)c2cn(-c3ccc(S(C)(=O)=O)cc3F)nn2)CC1` was tested. Which EC50 did it give?
The EC50 was 14 nM.

For `CC(C)(C)OC(=O)N1CCN(C(=O)c2cn(-c3ccc(Cl)c(C(F)(F)F)c3)nn2)CC1`, which EC50 is on record?
Its EC50 is 12.3 nM.

How did the EC50 turn out when `CC(C)(C)OC(=O)N1CCN(C(=O)c2cn(-c3nc4ccccc4s3)nn2)CC1` was run?
The EC50 was 7.12 nM.

How did the EC50 turn out when `CC(C)(C)OC(=O)N1CCC(OC(=O)c2cn(-c3ccc(Cl)c(C(F)(F)F)c3)nn2)CC1` was run?
The EC50 was 12.3 nM.

How did the EC50 turn out when `CC(C)(C)OC(=O)N1CCN(C(=O)c2cn(-c3ccc(S(C)(=O)=O)cc3F)nn2)CC1` was run?
Its EC50 is 12.4 nM.

For `CC(C)(C)OC(=O)N1CCN(C(=O)c2cn(-c3ccc(C(F)(F)F)cc3)nn2)CC1`, which EC50 is on record?
The EC50 was 13.6 nM.

With `CC(C)(C)OC(=O)N1CCC(OC(=O)c2cn(-c3ccc(C(F)(F)F)cc3Cl)nn2)CC1` as the compound, how does the EC50 read?
Its EC50 is 11.1 nM.

`CC(C)(C)OC(=O)N1CCC(OC(=O)c2cn(-c3ccc(S(C)(=O)=O)cc3)nn2)CC1` was tested. Which EC50 did it give?
The EC50 was 3.67 nM.

For `CC(C)(C)OC(=O)N1CCC(OC(=O)c2cn(-c3nc4ccccc4s3)nn2)CC1`, which EC50 is on record?
The EC50 was 8.17 nM.

For `CC(C)(C)OC(=O)N1CCC(OC(=O)c2cn(-c3ccc(C#N)cc3F)nn2)CC1`, which EC50 is on record?
The EC50 was 3.59 nM.

Which EC50 does the source give for `CC(C)(C)OC(=O)N1CCC(OC(=O)c2cn(-c3ccc(C(F)(F)F)cc3)nn2)CC1` here?
The EC50 was 10.4 nM.

`CC(C)c1noc(C2CCN(c3ncnc(Nc4ccc(S(C)(=O)=O)cc4F)c3[N+](=O)[O-])CC2)n1` was tested. Which EC50 did it give?
Its EC50 is 4.78 nM.
